Active and inactive are the calls of the source. No cut-off for these calls is given here.
Assays:
Mus musculus [1] = test: Antinociceptive activity in male white mouse at 100 mg/kg, sc by hot plate test; format: functional, organism-based; design: dose 100 mg/kg
Outline: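 Hot-plate antinociception test in male white mice, run by the standard method, with the compound given subcutaneously. Room temperature was held at 23 °C during testing.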

Mus musculus [2] = test: Toxicity in male white mouse assessed as induction of convulsions at 100 mg/kg, sc; format: organism-based; design: dose 100 mg/kg, route subcutaneous; conditions: in vivo
Mus musculus [3] = test: Antinociceptive activity in male white mouse at 100 mg/kg, sc by Nilsen test; format: functional, organism-based; design: dose 100 mg/kg
[4] = Toxicity in sc dosed male white mouse; format: organism-based; conditions: in vivo
Outline: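 LD50 determined in the same male white mouse strain, with the same vehicle and subcutaneous route as the antinociceptive tests. Room temperature was 23 °C. 95% confidence limits were obtained by probit analysis.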

Mus musculus [5] = test: Antinociceptive activity in sc dosed male white mouse by hot plate test; format: functional
Mus musculus [6] = test: Antinociceptive activity in sc dosed male white mouse by Nilsen test; format: functional
Mus musculus [7] = test: Antinociceptive activity in male white mouse at 20 mg/kg, sc by Nilsen test; format: functional, organism-based; design: dose 20 mg/kg
Mus musculus [8] = test: Toxicity in male white mouse assessed as induction of convulsions<40 mg/kg, sc; format: organism-based; conditions: in vivo
Mus musculus [9] = test: Toxicity in male white mouse assessed as induction of convulsions at 50 mg/kg, sc; format: organism-based; design: dose 50 mg/kg, route subcutaneous; conditions: in vivo

Compound	LD50 [4]	ED50 (Mus musculus [5])	ED50 (Mus musculus [6])	also measured
CC(C)[C@]12CC(=O)[C@@H](C)[C@H]1C2	442 mg/kg	–	–	Activity (Mus musculus [1]): Active; Activity (Mus musculus [2]): Toxic; Activity (Mus musculus [3]): Active
CCCCCc1cc(O)c2c(c1)OC(C)(C)[C@@H]1CCC(C)=C[C@@H]21 [DRONABINOL]	–	9.6 mg/kg	–	–
CN1CC[C@]23c4c5ccc(O)c4O[C@H]2[C@@H](O)C=C[C@H]3[C@H]1C5.CN1CC[C@]23c4c5ccc(O)c4O[C@H]2[C@@H](O)C=C[C@H]3[C@H]1C5.O=S(=O)(O)O	–	1.2 mg/kg	0.8 mg/kg	–
CC(C)[C@]12C[C@@H](O)[C@H](C)[C@H]1C2	–	33.3 mg/kg	–	–
CCCCCc1cc(O)c2c(c1)OC(C)(C)C1CC=C(CO)CC21 (centres undefined)	–	1.9 mg/kg	5.4 mg/kg	–
COc1ccc2c3c1O[C@H]1[C@@H](O)C=C[C@H]4[C@@H](C2)N(C)CC[C@@]341.Cl	270 mg/kg	7.5 mg/kg	4.5 mg/kg	–
CCCCCc1cc(O)c2c(c1)OC(C)(C)[C@@H]1CC=C(C)CC21 (some centres undefined)	–	8.8 mg/kg	–	Activity (Mus musculus [7]): inactive
CCC(=O)C(CC(C)N(C)C)(c1ccccc1)c1ccccc1 (racemic) [METHADONE]	44 mg/kg	0.8 mg/kg	–	–
CC(C)[C@]12CC(=O)[C@H](C)[C@H]1C2	87.5 mg/kg	6.5 mg/kg	14.1 mg/kg	Activity (Mus musculus [8]): Non-toxic; Activity (Mus musculus [9]): Toxic
CC1C(=O)C[C@]2(C(C)C)C[C@H]12 (mixture of isomers)	134 mg/kg	16.7 mg/kg	–	–
